Legend:
Phelipanche ramosa seeds [1] = test: Germination stimulation activity assay on P. ramosa seeds; conditions: in vivo
[2] = tested on: A. thaliana htl-3/p35S::GFP-PrKAI2d3 seeds; test: Arabidopsis germination assay, htl-3 complemented with PrKAI2d3; format: in vivo, Arabidopsis thaliana; conditions: Arabidopsis Col-0, htl-3 and the three p35S::GFP-PrKAI2d3 complemented lines; data not shown
In short: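 After-ripened (≥6 weeks), surface-sterilized seeds were suspended in 1 mM HEPES pH 7.5 at 10 mg/mL and dispensed at about 20–25 seeds per well. Stimulant (GR24 isomers) or DMSO control was added. Plates were incubated either 5 days at 25°C in darkness or, for thermo-inhibition, 7 days at 32–34°C under constant light (10 μmol m−2 s−1). Germination was scored as radicle protrusion. Groups were compared by Kruskal–Wallis.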

PrKAI2d3 [3] = test: Thermostability of PrKAI2d3 by nanoDSF; format: binding, Phelipanche ramosa; conditions: PrKAI2d3 at 10 μM, ligands at 100 μM
In short: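 Protein at about 10 μM in PBS (100 mM phosphate pH 6.8, 150 mM NaCl) was mixed with ligand or no ligand. Intrinsic fluorescence (350/330 nm ratio) was recorded over a 1°C/min temperature ramp at 55% excitation. Apparent Tm was taken from the first derivative of the ratio curve.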

Striga hermonthica seeds = test: Germination stimulation activity assay on S. hermonthica seeds; format: in vivo
In short: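 Surface-sterilized seeds were conditioned in darkness at 30°C. Compounds were dissolved at 10 mM in DMSO, serially diluted in water/DMSO 9:1, and applied at 10−13 to 10−6 M (final water/DMSO 99:1). Controls were 1% DMSO (negative) and 1 μM (±)-GR24 (positive). Germination was expressed relative to the positive control in each assay, with at least three repeats. EC50 came from a four-parameter logistic fit.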

[4] = tested on: A. thaliana htl-3/ShHTL7 seeds; test: Arabidopsis germination assay, htl-3 expressing ShHTL7; format: in vivo
[5] = tested on: pea (Pisum sativum) shoot branching; test: Pea shoot branching assay; format: in vivo; conditions: direct injection in the stem, 100 μM, rms1-10
rice (Oryza sativa) = conditions: high concentration (50 μM); ref Nakamura et al., 2013; cited from earlier work
Phelipanche ramosa seeds [6] = test: Inhibition of P. ramosa germination stimulation induced by GR24 or 2-PEITC; format: in vivo
In short: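 Seeds from a genetic-group-1 population were surface-sterilized and conditioned in darkness at 21°C. Germination was stimulated with 10 nM (±)-GR24 or 100 nM 2-PEITC in the presence of test compound. Maximum inhibition and IC50 were derived from the response.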

PrKAI2d3 [7] = test: Enzymatic assays with profluorescent probes and p-nitrophenyl acetate; format: biochemical, Phelipanche ramosa

## S=C=NCCc1ccccc1 [2-PEITC, phenethyl isothiocyanate]
Phelipanche ramosa seeds [1]
  Seeds of P. ramosa fold less sensitive than to (±)-GR24: approximately 10 000 fold
[2]
  sensitivity of germination in words: insensitive
PrKAI2d3 [3]
  apparent melting temperature (Tm): 45.1 °C

## CC1=CC(O)OC1=O [D-OH, 4-Hydroxy-2-methylbut-2-en-4-olide]
Striga hermonthica seeds
  EC50: 1200 nM
[4]
  EC50: 3100 nM
[5]
  effect on branching control in pea, in words: no effect on branching control
Rice (Oryza sativa)
  bioactivity in rice, in words: bioactive

## CC1=CC(=O)CC(C)(C)[C@@]1(O)/C=C/C(C)=C\C(=O)O [ABA, abscisic acid]
Phelipanche ramosa seeds [6]; 2-PEITC (100 nM)
  IC50: 34 nM
Phelipanche ramosa seeds [6]; GR24 (10 nM)
  IC50: 100 nM

## CC(=O)Oc1ccc([N+](=O)[O-])cc1 [p-NPA, para-nitrophenyl acetate]
PrKAI2d3 [7]
  PrKAI2d3 hydrolase activity with generic substrate, in words: no hydrolytic activity was detected

From publication PMC8553955 (Plant Communications, 2021)
